# Results taken from PMC3076219 (European journal of immunology, 2009).
# Values joined by “and” are separate entries in the source; they are usually repeats but may differ in a detail not shown here. Equal entries are not always repeated.
# What was measured:
# neutrophils [1] = settings: LL-37; ref [15]; cited from earlier work
# CXCR2 [2] = assay: Total CXCR2 protein in neutrophils, western blot; type: cell-based, human; settings: LL-37 treated neutrophils, Supporting Information Fig. 6B
# CXCR2 [3] = settings: LL-37 treated neutrophils; ref [15]; cited from earlier work
# monocytes [4] = settings: cited from earlier work
# [5] = tested on: CXCR1 transfected HEK293 cells; assay: Secondary necrosis of CXCR1 transfected HEK293 cells; type: cell-based; settings: Supporting information Fig. 4
# monocytes [6] = assay: Migration of monocytes, 24-well Transwell; type: cell-based, human; settings: LL-37 5 µM, CXCL1 50 nM, WKYMVm 5 µM, ATP 50 µM, BzATP 50 µM; 90 min, 37°C; Fig. 7F
# Outline: (§1)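 CFSE-labelled monocytes or THP-1 cells (5 µM, 5 min RT) at 2×10^6/mL in phenol-red-free RPMI 1640 with 1% FBS went in the Transwell upper chamber (3-µm pores). Stimuli in the lower chamber included CXCL1 50 nM, WKYMVm 5 µM and ATP/BzATP 50 µM. Cells were used with or without 20 min preincubation with 10 µM CXCR2 antagonist. Incubation at 37 °C lasted 90 min for monocytes and 2 h for THP-1. Lower-well cells were read at 495 nm against a standard curve, in quadruplicate.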
# neutrophils [7] = settings: ref [15], cited from earlier work
# CD4+ T cells = settings: ref [3], [9], [10]; cited from earlier work
# neutrophils [8] = settings: ref [13]; cited from earlier work
# FPR2 = FPR2 surface expression on neutrophils; type: cell-based, human; settings: LL-37; data not shown
# [9] = tested on: 125I-CXCL8 specific binding sites on neutrophils (CXCR1/2); assay: Competition with 125I-CXCL8 for binding to neutrophils; design: species or system human; settings: 1.25 nM 125I-CXCL8, 2h on ice, triplicate, dose-dependent, Fig. 5B
# macrophages = settings: including chemokines and their receptors; ref [6]; cited from earlier work
# [10] = tested on: CXCR2 transfected HEK293 cells; assay: Secondary necrosis of CXCR2 transfected HEK293 cells; type: cell-based; settings: Supporting information Fig. 4
# THP-1 cells [11] = assay: Calcium mobilization in THP-1 cells; type: cell-based; settings: Fig. 7C
# Outline: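 Peripheral blood monocytes (kit-isolated from PBMC, CD14-checked) or THP-1 cells at 10^7/mL were loaded with 5 µM Indo-1-AM for 7 min at 37 °C, then held 10 min at RT and washed in cold PBS. Cells were run at 2×10^6/mL in KRP (PBS, 1.5 mM CaCl2, 1.5 mM MgSO4). After baseline they got a first stimulus, then a second. Flow cytometry used 351 nm excitation and the 405:485 nm ratio, gating live cells. Three independent experiments.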
# CXCR2 [12] = assay: CXCR2 surface expression on monocytes; type: cell-based, human; settings: Supporting information Fig. 2
# CXCR2 [13] = assay: Calcium mobilization in HEK293/CXCR2 cells; type: cell-based, human; settings: Indo-1; Fig. 7A-B
# Outline: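 They were washed in cold PBS, pelleted at 200 × g for 10 min at 4 °C, and resuspended in PBS with Ca/Mg. […] [Ca2+]i was read as the 405:485 nm ratio by flow cytometry, gating on living cells.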
# CXCR2 [14] = assay: Block of anti-CXCR2 antibody binding to neutrophils; type: cell-based, human; settings: LL-37 treated neutrophils; Supporting Information Fig. 6A
# CXCR1 [15] = assay: CXCR1 surface expression on neutrophils, flow cytometry; type: cell-based, human
# Outline: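 Human blood neutrophils were isolated by dextran sedimentation and Ficoll (>95% CD16+) and held at 5×10^6/mL in RPMI 1640 with 1% FBS. They were treated 3h with a dose series (test peptide 1–10 µM; chemokines 1, 5, 10, 50 nM) or with 5 µM for 0.5–3h. Cells were blocked in 10% human serum and stained with anti-CXCR1-APC/anti-CXCR2-FITC or anti-P2X7-FITC, plus anti-CD16. Read-out was flow cytometry GMFI.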
# THP-1 cells [16] = assay: Migration of THP-1 cells, 24-well Transwell; type: cell-based; settings: LL-37 5 µM, CXCL1 50 nM, WKYMVm 5 µM, ATP 50 µM, BzATP 50 µM; 2 h, 37°C; Fig. 7E
# Outline: as §1
# neutrophils [17] = assay: Neutrophil migration, 24-well Transwell; type: cell-based, human; settings: 1 h, 37°C, Fig. 6H
# Outline: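 CFSE-labelled human neutrophils (5 µM, 5 min RT) at 5×10^6/mL in phenol-red-free RPMI 1640 with 1% FBS went in the Transwell upper chamber (3-µm pores). The lower chamber held test peptide (1 or 5 µM) or medium. Some cells were first preincubated 20 min with 10 µM CXCR2 antagonist. After 1 h at 37 °C, migrated cells were read at 495 nm against a standard curve. Quadruplicate; unpaired t-test.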
# CXCR1 [18] = assay: Calcium mobilization in HEK293/CXCR1 cells; type: cell-based, human; settings: Indo-1; Fig. 7A-B
# Outline: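 CXCR1-transfected HEK293 cells were loaded with 5 µM Indo-1-AM in 5 µM pluronic F-127/PBS for 30 min at RT. They were washed in cold PBS, spun at 200 × g for 10 min at 4 °C and suspended in PBS with calcium and magnesium. Stimulation followed baseline recording. Flow cytometric [Ca2+]i was read as the 405:485 nm emission ratio with 351 nm excitation. Three independent experiments.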
# immature dendritic cells = settings: differentiated from monocytes; ref [9]; cited from earlier work
# neutrophils [19] = assay: Toxicity to neutrophils; type: cell-based, human
# [20] = cited from earlier work
substance,measurement,setting,value
"LL-37: ~4.5 kD active α-helical peptide, C-terminal domain of human cathelicidin hCAP18",ATP release,neutrophils [1],induces ATP release from neutrophils
same,total CXCR2 protein level,CXCR2 [2],no changes in total amounts
same,down-regulation among 21 cell surface markers,CXCR2 [3],only CXCR2 was specifically down-regulated
same,migration of human peripheral monocytes,"monocytes [4]; ref [3], [9], [10]",migration of human peripheral monocytes
same,in vitro migration of human peripheral blood monocytes,monocytes [4]; ref [9],induces in vitro migration of human peripheral blood monocytes
same,"generation of secondary necrotic cells, HEK293/CXCR1",[5],generation of secondary necrotic cells
same,stimulation of migration of monocytes,monocytes [6],able to stimulate migration in monocytes
same,cytotoxicity,neutrophils [7]; LL-37 10 µM,general cytotoxicity is observed at this dosage
same,toxic effect on freshly isolated neutrophils,neutrophils [7]; annexin V negative,no toxic effect
same,migration of CD4+ T cells,CD4+ T cells,"migration of human peripheral monocytes, neutrophils, CD4+ T cells"
same,inhibition of spontaneous neutrophil apoptosis,neutrophils [8],potent inhibitor of spontaneous neutrophil apoptosis
same,"FPR2 surface expression, time course",FPR2,remained unchanged
same,maximum competition of 125I-CXCL8 binding,[9]; 2×10^6 cells,around 50%
same,displacement of 125I-CXCL8,[9],partly displace
same,number of genes with stimulated expression by macrophages,macrophages,over 40 genes
same,"generation of secondary necrotic cells, HEK293/CXCR2",[10],generation of secondary necrotic cells
same,calcium signal in THP-1 cells,THP-1 cells [11],robust calcium signal
same,"return of Ca2+ response to baseline, THP-1",THP-1 cells [11]; LL-37,returns to baseline for THP-1 cells
same,block of ATP induced calcium mobilization by LL-37,THP-1 cells [11]; THP-1,able to partially block
same,CXCR2 down-regulation on monocytes,CXCR2 [12],down-regulate CXCR2
same,calcium mobilization in CXCR2 transfected HEK293 cells,CXCR2 [13],weak but similar patterns of calcium mobilization
same,block of anti-CXCR2 antibody binding,CXCR2 [14],did not block anti-CXCR2 antibodiy binding
same,"CXCR1 surface expression, time course","CXCR1 [15]; LL-37 5 µM, 0.5-3h, Fig. 1C",not affected by LL-37 treatment
same,CXCR1 down-regulation at 10 µM,"CXCR1 [15]; LL-37 10 µM, 3h",does not down-regulate CXCR1
same,stimulation of migration of THP-1 cells,THP-1 cells [16],but not THP-1 cells
same,neutrophil migration at 1 µM,neutrophils [17]; LL-37 1 µM,not at 1 µM
same,neutrophil migration at 5 µM,"neutrophils [17]; LL-37 5 µM, over background, p<0.05",induced neutrophil migration (over background)
same,calcium mobilization in CXCR1 transfected HEK293 cells,CXCR1 [18],only CXCL8 gave a response
same,migration of immature dendritic cells,immature dendritic cells,but not immature dendritic cells
same,cell membrane permeability,"neutrophils [19]; > 10 µM LL-37, 125I-CXCL8 enters cells non-specifically",can cause cell membrane permeability
same,concentration with toxic activity on neutrophils,neutrophils [19]; in 125I-CXCL8 binding study,> 10 µM and 10 µM
same,wound neovascularization,[20]; ref [7],promotes wound neovascularization
same,re-epithelialization of healing skin,[20]; ref [8],re-epithelialization of healing skin
